Laboratory results: ChEMBL document CHEMBL4837214, “Design, synthesis, and biological evaluation of novel tetrahydroprotoberberine derivatives to reduce SREBPs expression for the treatment of hyperlipidemia” (Eur J Med Chem, 2021)
The source made the active and inactive calls. No cut-off for these calls is given here.

Legend:
Mus musculus [1] = assay: Hypolipidemic activity in high fat diet-induced C57BL/6J mouse assessed as reduction in cell size of BAT at 170 to 340 mg/kg, po administered daily for 6 weeks by H and E staining based assay; assay type: functional, organism-based; conditions: dose 170-340 mg/kg
Procedure, shortened: (§1)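 Male C57BL/6J mice, six weeks old, fed a 45%-fat diet (HFD) for 15 weeks; chow-fed mice served as controls. Obese mice were randomized to vehicle (0.1% w/v CMC-Na) or 170 or 340 mg/kg, gavaged daily for 6 weeks while diet continued. Body weight, food intake, organ weights, serum lipids, tissue histology (H&E, Oil red O), liver SREBP blots and liver qPCR followed.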

Mus musculus [2] = assay: […] activity in high fat diet-induced C57BL/6J mouse assessed as reduction in Fasn mRNA level in liver at 170 to 340 mg/kg, po administered daily for 6 weeks by qRT-PCR analysis; assay type: functional, organism-based; conditions: dose 170-340 mg/kg; procedure, shortened: as §1
Mus musculus [3] = assay: […] activity in high fat diet-induced C57BL/6J mouse assessed as reduction in LDLR mRNA level in liver at 170 to 340 mg/kg, po administered daily for 6 weeks by qRT-PCR analysis; assay type: functional, organism-based; conditions: dose 170-340 mg/kg; procedure, shortened: as §1
HepG2 [4] = assay: Down regulation of intracellular TC level in human HepG2 cells at 10 uM measured after 24 hrs; assay type: functional, cell-based
Procedure, shortened: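 HepG2 cells grown in six-well plates and exposed 24 h to compound at […]. Cells collected in PBS and sonicated (5 s on, 10 s off, 60 s total). Total cholesterol or triglyceride measured with a colorimetric determination kit.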

[5] = Tmax in Sprague-Dawley rat at 1 mg/kg, iv measured upto 12 hrs by LC-MS/MS analysis; assay type: ADME, organism-based; conditions: in vivo
Procedure, shortened: (§2)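 Six SD rats split into two groups of three, dosed 1 mg/kg IV or 10 mg/kg orally. IV blood drawn at 2, 5, 15, 30 min and 1, 2, 4, 6, 8, 12 h. Oral blood drawn at 5, 15, 30 min and 1, 2, 4, 6, 8, 12, 24 h. Serum drug measured by LC/MS/MS. Parameters are the average of three runs.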

[6] = Half life in Sprague-Dawley rat at 1 mg/kg, iv measured upto 12 hrs by LC-MS/MS analysis; assay type: ADME, organism-based; conditions: in vivo; procedure, shortened: as §2
[7] = Half life in Sprague-Dawley rat at 10 mg/kg, po measured upto 24 hrs by LC-MS/MS analysis; assay type: ADME, organism-based; conditions: in vivo; procedure, shortened: as §2
HepG2 [8] = assay: Down regulation of ACC gene expression in human HepG2 cells by qRT-PCR analysis; assay type: functional, cell-based
[9] = Toxicity in high fat diet-induced C57BL/6J mouse assessed as reduction in body weight at 170 to 340 mg/kg, po measured every week for 6 weeks; assay type: organism-based; conditions: in vivo, 1008 h, dose 170-340 mg/kg; procedure, shortened: as §1
[10] = AUC (0 to infinity) in Sprague-Dawley rat at 10 mg/kg, po measured upto 24 hrs by LC-MS/MS analysis; assay type: ADME, organism-based; parameters: route oral, dose 10 mg/kg, time <=24; conditions: in vivo
Procedure, shortened: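 Six SD rats split into two groups (n=3 each), dosed once either intravenously at 1 mg/kg or orally at 10 mg/kg. Blood sampled at 2 min–12 h after IV dosing and at 5 min–24 h after oral dosing. Serum drug level measured by LC/MS/MS. AUC0-∞ is the mean of three runs.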

Mus musculus [11] = assay: Hypolipidemic activity in high fat diet-fed C57BL/6J mouse assessed as reduction in epididymal fat/body weight ratio at 170 to 340 mg/kg/day, po administered for 6 weeks; assay type: functional, organism-based; conditions: dose 170-340 mg/kg/day; procedure, shortened: as §1
[12] = Toxicity in high fat diet-induced C57BL/6J mouse assessed as reduction in food intake at 170 to 340 mg/kg, po measured every week for 6 weeks; assay type: organism-based; conditions: in vivo, 1008 h, dose 170-340 mg/kg; procedure, shortened: as §1
Mus musculus [13] = assay: Hypolipidemic activity in high fat diet-induced C57BL/6J mouse assessed as reduction in lipid accumulation in liver at 170 to 340 mg/kg, po administered daily for 6 weeks by Oil Red O staining based assay; assay type: functional, organism-based; conditions: dose 170-340 mg/kg; procedure, shortened: as §1
[14] = Cmax in Sprague-Dawley rat at 10 mg/kg, po measured upto 24 hrs by LC-MS/MS analysis; assay type: ADME, organism-based; parameters: route oral, dose 10 mg/kg, time <=24; conditions: in vivo; procedure, shortened: as §2
Mus musculus [15] = assay: […] activity in high fat diet-induced C57BL/6J mouse assessed as reduction in Scd mRNA level in liver at 170 to 340 mg/kg, po administered daily for 6 weeks by qRT-PCR analysis; assay type: functional, organism-based; conditions: dose 170-340 mg/kg; procedure, shortened: as §1
Mus musculus [16] = assay: Hypolipidemic activity in high fat diet-induced C57BL/6J mouse assessed as reduction in serum TG level at 170 to 340 mg/kg, po administered daily for 6 weeks; assay type: functional, organism-based; conditions: dose 170-340 mg/kg; procedure, shortened: as §1
[17] = Clearance in Sprague-Dawley rat at 10 mg/kg, po measured upto 24 hrs by LC-MS/MS analysis; assay type: ADME, organism-based; conditions: in vivo; procedure, shortened: as §2
[18] = Toxicity in high fat diet-induced C57BL/6J mouse assessed as change in lung morphology at 170 to 340 mg/kg, po administered for 6 weeks by H and E staining-based assay; assay type: organism-based; conditions: in vivo, 1008 h, dose 170-340 mg/kg; procedure, shortened: as §1
Mus musculus [19] = assay: Hypoglycemic activity in high fat diet-induced C57BL/6J mouse assessed as improvement in insulin tolerance at 170 to 340 mg/kg, po administered daily for 6 weeks and measured up to 120 mins by ITT method; assay type: functional, organism-based; conditions: dose 170-340 mg/kg; procedure, shortened: as §1

- Tmax [5]: 1.98 min
- half-life [6]: 4.95 h
- half-life [7]: 5.36 h
- AUC [10]: 4290 ng·h/mL
- Cmax [14]: 428 ng/mL
- CL [17]: 8.52 mL/min/kg
Structure (SMILES): COc1ccc2c(c1OCC1CCCCC1)CN1CCc3cc4c(cc3C1C2)OCO4 (centres undefined)
- Activity (Mus musculus [1]): Active
- Activity (Mus musculus [2]): Active
- Activity (Mus musculus [3]): Active
- Activity (HepG2 [4]): Active
- Activity (HepG2 [8]): Active
- Activity [9]: Toxic
- Activity (Mus musculus [11]): Active
- Activity [12]: Non-Toxic
- Activity (Mus musculus [13]): Active
- Activity (Mus musculus [15]): Active
- Activity (Mus musculus [16]): Active
- Activity [18]: Non-Toxic
- Activity (Mus musculus [19]): Active
